Compound activity deposited in PubChem by several laboratories.
Phagocyt inh – macrophage phagocytosis inhibition; actives 0.07% (n = 110,000); AID 1029; inhibition, % at 5 µM; J774A.1 macrophage IgG-bead phagocytosis, imaging;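 active means inhibition above the mean of the plate negative controls plus 5 SD, cut at about 13% in these data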;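 further: phagocytic index as fraction of beads internalized from green versus red external bead signal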
BB579 growth dn – chemicals that inhibit yeast BB579 growth in restrictive medium (lifespan-shortening candidates); actives 0.51% (n = 140,000); S. cerevisiae BB579 growth, OD615, 48 h; inhibition, % at 10 µM;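 active means inhibition above a set limit, 3 SD over the mean compound inhibition, cut at about 44% in these data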
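System: Saccharomyces cerevisiae DeaD strain BB579, replicative lifespan model yeast | Buffer or medium: Restrictive glucose-based CSMM-D medium | Times: 4 h preincubation and 48 h exposure at 30 °C | Detection: OD615 turbidity measurement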
MRP1 act – activators of MRP-1; H69AR cells + doxorubicin, viability rescue, CellTiter-Glo; viability increase, % at 10 µM; actives 0.61% (n = 140,000); AID 799;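 active means viability gain under doxorubicin at or above a set limit, the compound median plus 3 SD, cut at about 4.7% in these data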;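 further: MRP-1 overexpressing cells given doxorubicin 25 µM after compound pretreatment; 18-22 h compound pretreatment then 72 h with doxorubicin before readout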
Yeast lifespan up – yeast lifespan extension. S. cerevisiae growth with nicotinamide, OD615; deaD strain in restrictive glucose medium. inhibition of the nicotinamide effect, % at 10 µM. actives 0.68% (n = 130,000);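 active means inhibition above a set limit, placed 3 SD over the median of all compounds, cut at about 26% in these data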
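Test system: DeaD-strain S. cerevisiae / Buffer or medium: restrictive glucose medium / Also added: nicotinamide 1.5 mM / Doses: one concentration, 10 µM, DMSO 0.25% / Schedule: 48 h at 30 °C / Signal: OD615 measurement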
MRP resist rev – reverses drug resistance mediated by MRP; differential viability (reversal), % at 10 µM; H69AR cells + 2 uM doxorubicin, CellTiter-Glo, 72 h; actives 0.04% (n = 85,000);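 active means viability drop by adding the cancer drug above about 55%, with treated viability meeting a 40% cutoff, limit read from the data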;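 further: larger differential means the compound sensitizes cells more to doxorubicin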
SDO1 yeast rescue – sdo1-depleted yeast growth rescue; AID 817; S. cerevisiae sdo1-depleted JHY4D growth rescue, OD600 30 h; active compounds read high; pdr5 snq2 efflux-pump mutant strain; z-score at 10 µM; actives 0.21% (n = 140,000);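 active means z-score above 3 at both the 24 hr and the 30 hr optical density reads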
Hits are given with their value; i = inactive; nt = no result given; ! = a repeat was not active. Rows were chosen to be rich in hits. Some 2.1% of all compounds tested hit in one or more screens of this group.

SMILES | Phagocyt inh | BB579 growth dn | MRP1 act | Yeast lifespan up | MRP resist rev | SDO1 yeast rescue
Cc1ccc(NC(=O)CCC(=O)N/N=C/c2cccs2)cc1C | i | i | 7.2 | i | nt | i
S=C(Nc1ccc(Oc2ccccc2)cc1)NC1CCCCCC1 | i | 56 | i | i | nt | i
COc1ccc(/C=N/NC(=O)c2csc(-n3nc(C)cc3C(F)(F)F)n2)cc1 | i | i | i | 142 | nt | i
O=C(CN1C(=O)c2ccccc2C1=O)NCC1CCCO1 (configuration not stated) | i | i | i | i | nt | i
COc1cccc2sc(=NC(=O)c3ccc(S(=O)(=O)N4CCOCC4)cc3)n(C)c12 | nt | nt | nt | nt | i | nt
Cc1ccc(N/N=C/c2cccnc2)cc1 | i | 92 | i | i | nt | i
CSCCC(NC(=O)C1CCC(C)CC1)C(=O)O (configuration not stated) | i | i | i | i | i | i
CCOC(=O)c1c(/N=C/c2cc([N+](=O)[O-])ccc2O)sc(C)c1C | i | 61.4 | i | i | nt | i
CCOC(=O)C1C(=O)N(C(=O)c2ccc(OC)cc2)CC1c1ccccc1 (configuration not stated) | i | i | i | i | i | i
CCCN1C(=O)/C(=N\OCC(=O)Nc2ccc(C(C)C)cc2)c2ccccc21 | i | i | 6.5 | i | nt | i
CCCCNC(=S)NCc1ccc2c(c1)cc(C)n2C | nt | 45 | i | i | nt | i
CC1(c2ccc(OCC#N)cc2)C=C(c2ccc(OCC#N)cc2)n2nc(C(F)(F)F)nc2N1 (configuration not stated) | i | i | i | i | nt | i
COc1cccc(C2C(C(=O)Nc3nc4ccccc4s3)=C(C)NC3=C2C(=O)CC(C)(C)C3)c1OC (configuration not stated) | i | i | 7.9 | i | nt | i
Cc1nc(=O)c(-c2ccccc2)c(C)n1-c1ccc(S(N)(=O)=O)cc1 | i | i | 6.8 | i | i | i
COc1ccc(N(CC(=O)N2CCc3ccccc32)S(=O)(=O)c2c(C)noc2C)cc1 | i | i | i | i | nt | i
CCCCNS(=O)(=O)c1ccc2nc(SCC(=O)Nc3cccc(F)c3)[nH]c2c1 | i | i | i | i | nt | i
CC(C)(C)c1ccc(OCCNC(=S)NC(=O)c2cccnc2)cc1 | i | i | i | i | nt | i
Cc1ccc(Cn2nc(C)c(NC(=O)c3nn(C)cc3Cl)c2C)cc1 | nt | i | i | nt | i | i
CCOC(=O)N/N=C(\C)c1ccc(Br)cc1 | i | i | i | i | i | i
CCC1=NN(C(=O)c2ccc(Br)cc2)C(O)(c2ccc(C)cc2)C1 (configuration not stated) | i | i | i | i | nt | i
O=C(/C=C/c1ccccc1)Nc1ncn[nH]1 | i | i | i | 35.5 | nt | i
O=C(N/N=C/c1coc2ccccc2c1=O)c1cn(-c2ccccc2)nc1-c1ccccc1 | i | i | i | 28 | nt | i
CCOC(=O)c1ccc(-n2c(C)nc3ccccc3c2=O)cc1 | i | i | i | i | i | i
CCCn1c(SCC#N)nc2c(c1=O)C1(CCCC1)Cc1ccccc1-2 | i | i | i | i | i | i
CCOc1ccccc1NC(=O)c1cccc(NC(=O)CC(c2ccccc2)c2ccccc2)c1 | nt | i | 8.6 | i | nt | i
SMILES | Phagocyt inh | BB579 growth dn | MRP1 act | Yeast lifespan up | MRP resist rev | SDO1 yeast rescue
Cc1nc(=O)c(-c2ccccc2)c(C)n1Cc1ccccc1 | i | i | i | nt | i | i
C=CCn1c(SCC(=O)N2CCCCC2)nc(O)cc1=O | i | i | i | 48 | i | i
CCCNC(=O)c1nc2ncc(Br)cn2n1 | i | i | i | i | i | i
COc1ccc(CNc2nc3c(c(=O)n(Cc4ccc(Cl)cc4)c(=O)n3C)n2C)cc1 | i | i | 5.5 | i | i | i
O=C1/C(=C/c2ccncc2)SC(=S)N1C1CCS(=O)(=O)C1 (configuration not stated) | nt | i | i | i | nt | i
CCCCCCC1C(C#N)=C(N)OC2=C1C(=O)CC(C)(C)C2 (configuration not stated) | nt | i | i | 40.1 | i | i
NC(=O)COc1ccc(=O)n(-c2ccccc2)n1 | i | i | i | i | i | i
O=C(c1cccnc1)N(Cc1ccccc1)c1ccccc1 | i | i | i | i | i | i
Cc1ccccc1Cn1nc(C)c(NC(=O)c2noc3c2CCc2ccccc2-3)c1C | i | i | 5.2 | i | i | i
